Laboratory results reported in ChEMBL document CHEMBL2417459, “Chrysophaentins are competitive inhibitors of FtsZ and inhibit Z-ring formation in live bacteria” (Bioorg Med Chem, 2013).
Values after ≈ are worked out from the molar mass of the structure shown. Each block holds one compound with its values, some of them ahead of it. Active and inactive are the calls of the source. No cut-off for these calls is given here.

Tests used:
Escherichia coli [1] = test: Inhibition of C-terminal YFP-fused Escherichia coli FtsZ cloned in Escherichia coli envA1 assessed as mislocalization of protein in polar region at 4.9 uM after 30 to 60 mins by fluorescence microscopic analysis
Method in brief: (§1)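 envA1 carrying arabinose-inducible pFtsZ-YFP grown in LB with 20 µg/mL chloramphenicol at 37 °C to OD600 ~0.2, then induced with 0.4% L-arabinose for 30 min. Cells washed in PBS/tetracycline and resuspended in LB. 1 mL aliquots treated in 1% MeOH or 1% DMSO for 30 or 60 min. Imaged by confocal fluorescence (ex 488, em 558) plus DIC, 100× objective.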

[2] = target: T1, Cell division protein FtsZ (Bacillus subtilis) (UniProt A5Z1V5); test: Inhibition of Bacillus subtilis SU570 GFP-fused FtsZ assessed as perturbation of Z-ring formation at 12 uM after 60 mins by fluorescence microscopic analysis
T1 sequence (whole entry): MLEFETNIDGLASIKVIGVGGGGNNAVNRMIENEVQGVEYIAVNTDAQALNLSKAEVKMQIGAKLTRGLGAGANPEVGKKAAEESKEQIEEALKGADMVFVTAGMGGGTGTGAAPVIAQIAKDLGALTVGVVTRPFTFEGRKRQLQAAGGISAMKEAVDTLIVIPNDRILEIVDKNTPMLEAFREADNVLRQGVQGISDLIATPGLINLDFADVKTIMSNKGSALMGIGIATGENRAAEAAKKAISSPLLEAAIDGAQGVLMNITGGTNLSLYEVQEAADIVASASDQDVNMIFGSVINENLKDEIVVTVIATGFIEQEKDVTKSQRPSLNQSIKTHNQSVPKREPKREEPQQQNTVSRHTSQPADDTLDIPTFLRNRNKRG

Escherichia coli [3] = test: Inhibition of recombinant Escherichia coli FtsZ GTPase activity expressed in Escherichia coli BL21 (DE3) assessed as production of inorganic phosphate up to 600 uM after 10 mins by malachite green-phosphomolybdate colorimetric assay in presence of triton X-100
Method in brief: (§2)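 Recombinant EcFtsZ, purified by ammonium sulfate precipitation, ion exchange and gel filtration, used at 2 µM with 0.25 mM GTP in 50 mM MES pH 6.0, 100 mM KCl, 5 mM MgCl2. Incubated 10 min at 23 °C with serially diluted inhibitor. Pi read at 635 nm by malachite green-phosphomolybdate against a standard curve to give IC50. Triton X-100 at 0.01% where stated.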

Escherichia coli [4] = test: Antibacterial activity against Escherichia coli K12 C600 envA1 assessed as growth inhibition after 18 hrs by microbroth dilution method; conditions: envA1, 18 h
[5] = target: T2, Cell division protein FtsZ (Staphylococcus aureus) (UniProt P0A031); test: Inhibition of recombinant Staphylococcus aureus FtsZ GTPase activity expressed in Escherichia coli BL21 (DE3) assessed as production of inorganic phosphate up to 600 uM after 20 mins by malachite green-phosphomolybdate colorimetric assay in presence of triton X-100
T2 sequence (whole entry): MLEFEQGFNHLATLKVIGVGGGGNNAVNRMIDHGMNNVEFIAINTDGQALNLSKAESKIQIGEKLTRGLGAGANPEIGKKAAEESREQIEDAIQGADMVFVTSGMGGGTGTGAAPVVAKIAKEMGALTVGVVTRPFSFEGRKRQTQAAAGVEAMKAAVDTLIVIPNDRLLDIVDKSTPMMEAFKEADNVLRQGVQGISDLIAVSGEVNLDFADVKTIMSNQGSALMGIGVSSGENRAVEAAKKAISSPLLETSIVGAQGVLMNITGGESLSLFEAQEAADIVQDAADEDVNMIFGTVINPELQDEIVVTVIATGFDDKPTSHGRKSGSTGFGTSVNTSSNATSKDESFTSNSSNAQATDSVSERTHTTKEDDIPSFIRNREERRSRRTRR
Method in brief: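 Recombinant SaFtsZ at 6 µM with 0.25 mM GTP in 50 mM MES pH 6.0, 100 mM KCl, 5 mM MgCl2, plus 0.01% Triton X-100. Incubated 20 min at 30 °C with serially diluted inhibitor. Pi measured at 635 nm by malachite green-phosphomolybdate against a standard curve.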

Escherichia coli [6] = test: Inhibition of C-terminal YFP-fused Escherichia coli FtsZ cloned in Escherichia coli envA1 assessed as protein dispersion in from of patches throughout cytoplasm at 340 uM after 30 to 60 mins by fluorescence microscopic analysis; method in brief: as §1
[7] = target: T1, Cell division protein FtsZ (Bacillus subtilis); test: Displacement of [3H]-GTP from Bacillus subtilis FtsZ assessed as equilibrium association constant by scintillation counting assay
Method in brief: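 Nucleotide-free B. subtilis FtsZ (70 nM) incubated with 3H-GTP (100 nM) and competitor. FtsZ-bound label measured by co-sedimentation and scintillation counting. 3H-GTP binding constant determined separately. Data fit to a simple competition model.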

[8] = target: T1, Cell division protein FtsZ (Bacillus subtilis); test: Displacement of mant-GTP from Bacillus subtilis FtsZ by fluorescence anisotropy analysis
Method in brief: (§3)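 Nucleotide-free B. subtilis FtsZ (380 nM) with mant-GTP (500 nM), titrated with competitor. Displacement read as the change in fluorescence anisotropy and fit by least squares to a simple competition model. GTP (150 µM) served as the displacement control.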

[9] = target: T3, Cell division protein FtsZ (Bacillus subtilis, UniProt A5Z1V5); test: Inhibition of Bacillus subtilis FtsZ GTPase activity assessed as production of inorganic phosphate measured up to 60 mins by malachite green-phosphomolybdate colorimetric assay
T3 sequence (A5Z1V5 whole entry): T1 sequence (whole entry)

[10] = Inhibition of recombinant Escherichia coli FtsZ GTPase activity expressed in Escherichia coli BL21 (DE3) assessed as production of inorganic phosphate after 10 mins by malachite green-phosphomolybdate colorimetric assay; method in brief: as §2
[11] = target: T1, Cell division protein FtsZ (Bacillus subtilis); test: Displacement of mant-GTP from Bacillus subtilis FtsZ assessed as equilibrium association constant by fluorescence anisotropy analysis; method in brief: as §3
[12] = target: T4, Cell division protein FtsZ (Staphylococcus aureus, UniProt P0A031); test: Inhibition of recombinant Staphylococcus aureus FtsZ GTPase activity expressed in Escherichia coli BL21 (DE3) assessed as production of inorganic phosphate after 20 mins by malachite green-phosphomolybdate colorimetric assay
T4 sequence (P0A031 whole entry): T2 sequence (whole entry)
Method in brief: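 SaFtsZ (recombinant; stored at −80 °C in 50 mM Tris pH 7.4, 50 mM KCl, 1 mM EDTA, 10% glycerol), 6 µM, with 0.25 mM GTP in 50 mM MES pH 6.0, 100 mM KCl, 5 mM MgCl₂. Run 20 min at 30 °C with serially diluted inhibitor. Pi read at 635 nm against a standard curve to give IC₅₀. DMSO control up to 8%.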

Escherichia coli [13] = test: Inhibition of C-terminal YFP-fused Escherichia coli FtsZ cloned in Escherichia coli envA1 assessed as Z ring formation at 340 uM after 30 to 60 mins by fluorescence microscopic analysis; method in brief: as §1
Escherichia coli [14] = test: Inhibition of C-terminal YFP-fused Escherichia coli FtsZ transformed in Escherichia coli envA1 assessed as Z ring formation at 125 uM after 30 to 60 mins by fluorescence microscopic analysis; method in brief: as §1
Escherichia coli [15] = test: Inhibition of C-terminal YFP-fused Escherichia coli FtsZ cloned in Escherichia coli envA1 assessed as protein dispersion in from of patches throughout cytoplasm at 125 uM after 30 to 60 mins by fluorescence microscopic analysis; method in brief: as §1
Escherichia coli [16] = test: Inhibition of C-terminal RFP-fused Escherichia coli FtsZ cloned in Escherichia coli envA1 assessed as intact red fluorescent Z-ring formation at 680 uM after 30 to 60 mins by fluorescence microscopic analysis
Method in brief: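 envA1 carrying arabinose-inducible pFtsZ-tdTomato (pFtsZ-RFP), induced and treated by the same protocol, 680 µM for 30 min. Red fluorescence imaged (ex 555, em 630) alongside the yellow channel and DIC at 30 and 60 min post induction.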

Escherichia coli [17] = test: Inhibition of C-terminal YFP-fused Escherichia coli FtsZ cloned in Escherichia coli envA1 assessed as mislocalization of protein throughout cell at 680 uM after 30 mins by fluorescence microscopic analysis; method in brief: as §1
Escherichia coli [18] = test: Inhibition of C-terminal YFP-fused Escherichia coli FtsZ cloned in Escherichia coli envA1 assessed as mislocalization of protein throughout cell at 120 uM after 30 to 60 mins by fluorescence microscopic analysis; method in brief: as §1

Compound: Oc1cc(O)c2c(c1)C/C(Cl)=C\Cc1cc(c(Cl)cc1O)Oc1c(O)cc(cc1O)C/C(Cl)=C\Cc1cc(c(Cl)cc1O)O2
- inhibition (Escherichia coli [3]): Active
- inhibition (Escherichia coli [14]): Active
- MIC50 (Escherichia coli [4]): 27 µM (≈ 18.3 µg/mL)
- inhibition (Escherichia coli [15]): Active
- inhibition [5]: Active
- IC50 [10]: 9.9 µM
- IC50 [12]: 67 µM

Compound: COc1ccc2cc3[n+](cc2c1OC)CCc1cc2c(cc1-3)OCO2
- inhibition (Escherichia coli [16]): inactive
- inhibition (Escherichia coli [17]): Active

Compound: CCN(CC)CCNc1nc(/C=C/c2ccc(Cl)cc2)nc2cc3ccccc3cc12
- inhibition (Escherichia coli [18]): Active

Second part, the compound after the results:

- inhibition (Escherichia coli [1]): Active
Compound: Oc1ccc(Cl)cc1Cc1cc(Cl)cc(Cc2cc(Cl)ccc2O)c1O

- inhibition [2]: Active
- inhibition (Escherichia coli [3]): Active
- MIC50 (Escherichia coli [4]): 84 µM (≈ 31 µg/mL)
- inhibition [5]: Active
- inhibition (Escherichia coli [6]): Active
- Ka [7]: 0.87 ×10⁵ /M
- inhibition [8]: Dose-dependent effect
- IC50 [9]: 70 µM
- IC50 [10]: 37 µM
- Ka [11]: 1.5 ×10⁵ /M
- IC50 [12]: 38 µM
- inhibition (Escherichia coli [13]): Active
Compound: COc1cc(C/C=C(/Cl)Cc2cc(O)cc(O)c2)c(OC)cc1Cl
